ChEMBL document CHEMBL1777788, “Synthesis and in vitro antimicrobial activities of new (cyano-NNO-azoxy)pyrazole derivatives” (2011)
Converted amounts (≈) assume the structure as drawn.

Experiments:
Candida albicans [1] = test: Antimicrobial activity against Candida albicans isolate 48 after 48 hrs by microdilution broth method; format: functional; details: isolate 48, 48 h
In short: (§1)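 Yeasts were grown overnight on Sabouraud dextrose agar at 35°C, suspended in water, and adjusted at 530 nm to McFarland 0.5 (approximately 1-5 x 10^6 CFU/ml). They were then diluted 1:100 and 1:20 in RPMI 1640 with 0.165 M MOPS and 2% glucose. Compound in DMSO was tested at ten concentrations, 0.25–256 mg/L, with incubation at 35°C. At 48 h, MIC was read spectrophotometrically as 50% turbidity reduction versus growth control.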

Candida parapsilosis [2] = test: Antimicrobial activity against Candida parapsilosis isolate 44 after 48 hrs by microdilution broth method; format: functional; details: Lodderomyces parapsilosis, isolate 44, 48 h; in short: as §1
Nakaseomyces glabratus [3] = test: Antimicrobial activity against Candida glabrata isolate 49 after 48 hrs by microdilution broth method; format: functional; in short: as §1
Candida parapsilosis [4] = test: Antimicrobial activity against Candida parapsilosis isolate 19 after 48 hrs by microdilution broth method; format: functional; details: Lodderomyces parapsilosis, isolate 19, 48 h; in short: as §1
Staphylococcus aureus [5] = test: Antimicrobial activity against methicillin-susceptible Staphylococcus aureus isolate after 24 hrs by microdilution broth method
Candida albicans [6] = test: Antimicrobial activity against Candida albicans isolate 47 after 48 hrs by microdilution broth method; format: functional; details: isolate 47, 48 h; in short: as §1
[7] = system: Cryptococcus deneoformans; test: Antimicrobial activity against Cryptococcus neoformans var. neoformans isolate 14 after 48 hrs by microdilution broth method; format: functional; details: isolate 14, 48 h; in short: as §1
[8] = system: Cryptococcus deneoformans; test: Antimicrobial activity against Cryptococcus neoformans var. neoformans isolate 30 after 48 hrs by microdilution broth method; format: functional; details: isolate 30, 48 h; in short: as §1
Candida parapsilosis [9] = test: Antimicrobial activity against Candida parapsilosis ATCC 22019 after 48 hrs by microdilution broth method; format: functional; details: Lodderomyces parapsilosis, ATCC 22019, 48 h; in short: as §1
Nakaseomyces glabratus [10] = test: Antimicrobial activity against Candida glabrata isolate 30 after 48 hrs by microdilution broth method; format: functional; in short: as §1
[11] = system: Cryptococcus deneoformans; test: Antimicrobial activity against Cryptococcus neoformans var. neoformans isolate 25 after 48 hrs by microdilution broth method; format: functional; details: isolate 25, 48 h; in short: as §1
Candida tropicalis [12] = test: Antimicrobial activity against Candida tropicalis isolate 11 after 48 hrs by microdilution broth method; format: functional; details: isolate 11, 48 h; in short: as §1
Nakaseomyces glabratus [13] = test: Antimicrobial activity against Candida glabrata isolate 46 after 48 hrs by microdilution broth method; format: functional; in short: as §1
Candida albicans [14] = test: Antimicrobial activity against Candida albicans isolate 41 after 48 hrs by microdilution broth method; format: functional; details: isolate 41, 48 h; in short: as §1
Candida parapsilosis [15] = test: Antimicrobial activity against Candida parapsilosis isolate 26 after 48 hrs by microdilution broth method; format: functional; details: Lodderomyces parapsilosis, isolate 26, 48 h; in short: as §1
Nakaseomyces glabratus [16] = test: Antimicrobial activity against Candida glabrata isolate 32 after 48 hrs by microdilution broth method; format: functional; details: isolate 32, 48 h; in short: as §1
Pseudomonas aeruginosa [17] = test: Antimicrobial activity against Pseudomonas aeruginosa isolate 2 after 24 hrs by microdilution broth method; details: isolate 2, 24 h
Candida albicans [18] = test: Antimicrobial activity against Candida albicans isolate 31 after 48 hrs by microdilution broth method; format: functional; details: isolate 31, 48 h; in short: as §1
Staphylococcus aureus [19] = test: Antimicrobial activity against methicillin-resistant Staphylococcus aureus isolate after 24 hrs by microdilution broth method
Pichia kudriavzevii [20] = test: Antimicrobial activity against Candida krusei ATCC 6258 after 48 hrs by microdilution broth method; format: functional; details: ATCC 6258, 48 h
Candida tropicalis [21] = test: Antimicrobial activity against Candida tropicalis isolate 22 after 48 hrs by microdilution broth method; format: functional; details: isolate 22, 48 h; in short: as §1
Pichia kudriavzevii [22] = test: Antimicrobial activity against Candida krusei isolate 43 after 48 hrs by microdilution broth method; format: functional
Pseudomonas aeruginosa [23] = test: Antimicrobial activity against Pseudomonas aeruginosa isolate 1 after 24 hrs by microdilution broth method; details: isolate 1, 24 h
Escherichia coli = test: Antimicrobial activity against Escherichia coli isolate after 24 hrs by microdilution broth method
Proteus mirabilis = test: Antimicrobial activity against Proteus mirabilis isolate after 24 hrs by microdilution broth method
Candida tropicalis [24] = test: Antimicrobial activity against Candida tropicalis isolate 33 after 48 hrs by microdilution broth method; format: functional; details: isolate 33, 48 h; in short: as §1
Pichia kudriavzevii [25] = test: Antimicrobial activity against Candida krusei isolate 48 after 48 hrs by microdilution broth method; format: functional
Pichia kudriavzevii [26] = test: Antimicrobial activity against Candida krusei isolate 31 after 48 hrs by microdilution broth method; format: functional; details: isolate 31, 48 h; in short: as §1
[27] = system: Cryptococcus deneoformans; test: Antimicrobial activity against Cryptococcus neoformans var. neoformans isolate 27 after 48 hrs by microdilution broth method; format: functional; details: isolate 27, 48 h; in short: as §1

SMILES	MIC (Candida albicans [1]) [µg/mL]	MIC (Candida parapsilosis [2]) [µg/mL]	MIC (Nakaseomyces glabratus [3]) [µg/mL]	MIC (Candida parapsilosis [4]) [µg/mL]	MIC (Staphylococcus aureus [5]) [µg/mL]	MIC (Candida albicans [6]) [µg/mL]	MIC [7] [µg/mL]	MIC [8] [µg/mL]	MIC (Candida parapsilosis [9]) [µg/mL]	MIC (Nakaseomyces glabratus [10]) [µg/mL]	MIC [11] [µg/mL]	MIC (Candida tropicalis [12]) [µg/mL]	MIC (Nakaseomyces glabratus [13]) [µg/mL]	MIC (Candida albicans [14]) [µg/mL]	MIC (Candida parapsilosis [15]) [µg/mL]	MIC (Nakaseomyces glabratus [16]) [µg/mL]	MIC (Pseudomonas aeruginosa [17]) [µg/mL]	MIC (Candida albicans [18]) [µg/mL]	MIC (Staphylococcus aureus [19]) [µg/mL]	MIC (Pichia kudriavzevii [20]) [µg/mL]	other results
Cc1c(/[N+]([O-])=N/C#N)c(-c2cccs2)nn1C	1 (≈ 4.04 µM)	8 (≈ 32.4 µM)	0.25 (≈ 1.01 µM)	16 (≈ 64.7 µM)	8 (≈ 32.4 µM)	1 (≈ 4.04 µM)	2 (≈ 8.09 µM)	2 (≈ 8.09 µM)	16 (≈ 64.7 µM)	0.25 (≈ 1.01 µM)	2 (≈ 8.09 µM)	8 (≈ 32.4 µM)	0.25 (≈ 1.01 µM)	0.5 (≈ 2.02 µM)	8 (≈ 32.4 µM)	0.25 (≈ 1.01 µM)	> 128	1 (≈ 4.04 µM)	4 (≈ 16.2 µM)	0.5 (≈ 2.02 µM)	MIC (Candida tropicalis [21]): 16 µg/mL (≈ 64.7 µM); MIC (Pichia kudriavzevii [22]): 1 µg/mL (≈ 4.04 µM); MIC (Pseudomonas aeruginosa [23]): > 128 µg/mL; MIC (Escherichia coli): > 128 µg/mL; MIC (Proteus mirabilis): > 128 µg/mL; MIC (Candida tropicalis [24]): 8 µg/mL (≈ 32.4 µM); MIC (Pichia kudriavzevii [25]): 0.5 µg/mL (≈ 2.02 µM); MIC (Pichia kudriavzevii [26]): 0.5 µg/mL (≈ 2.02 µM); MIC [27]: 2 µg/mL (≈ 8.09 µM)
Cc1c(/[N+]([O-])=N/C#N)c(-c2ccccn2)nn1C	128 (≈ 528 µM)	128 (≈ 528 µM)	128 (≈ 528 µM)	128 (≈ 528 µM)	64 (≈ 264 µM)	128 (≈ 528 µM)	16 (≈ 66 µM)	8 (≈ 33 µM)	128 (≈ 528 µM)	64 (≈ 264 µM)	8 (≈ 33 µM)	128 (≈ 528 µM)	64 (≈ 264 µM)	16 (≈ 66 µM)	128 (≈ 528 µM)	4 (≈ 16.5 µM)	> 128	64 (≈ 264 µM)	32 (≈ 132 µM)	16 (≈ 66 µM)	MIC (Candida tropicalis [21]): 128 µg/mL (≈ 528 µM); MIC (Pichia kudriavzevii [22]): 16 µg/mL (≈ 66 µM); MIC (Pseudomonas aeruginosa [23]): > 128 µg/mL; MIC (Escherichia coli): > 128 µg/mL; MIC (Proteus mirabilis): > 128 µg/mL; MIC (Candida tropicalis [24]): 128 µg/mL (≈ 528 µM); MIC (Pichia kudriavzevii [25]): 8 µg/mL (≈ 33 µM); MIC (Pichia kudriavzevii [26]): 16 µg/mL (≈ 66 µM); MIC [27]: 16 µg/mL (≈ 66 µM)
Cc1cc(-c2nn(C)c(C)c2/[N+]([O-])=N/C#N)nn1C	> 128	> 128	> 128	> 128	32 (≈ 123 µM)	> 128	16 (≈ 61.7 µM)	16 (≈ 61.7 µM)	> 128	> 128	16 (≈ 61.7 µM)	> 128	> 128	> 128	> 128	> 128	> 128	64 (≈ 247 µM)	32 (≈ 123 µM)	> 128	MIC (Candida tropicalis [21]): > 128 µg/mL; MIC (Pichia kudriavzevii [22]): > 128 µg/mL; MIC (Pseudomonas aeruginosa [23]): > 128 µg/mL; MIC (Escherichia coli): > 128 µg/mL; MIC (Proteus mirabilis): > 128 µg/mL; MIC (Candida tropicalis [24]): > 128 µg/mL; MIC (Pichia kudriavzevii [25]): > 128 µg/mL; MIC (Pichia kudriavzevii [26]): > 128 µg/mL; MIC [27]: 16 µg/mL (≈ 61.7 µM)
Cc1cc(-c2nn(C)c(C)c2/[N+]([O-])=N/C#N)no1	> 128	128 (≈ 520 µM)	128 (≈ 520 µM)	128 (≈ 520 µM)	16 (≈ 65 µM)	> 128	4 (≈ 16.2 µM)	8 (≈ 32.5 µM)	128 (≈ 520 µM)	128 (≈ 520 µM)	8 (≈ 32.5 µM)	> 128	128 (≈ 520 µM)	128 (≈ 520 µM)	128 (≈ 520 µM)	64 (≈ 260 µM)	> 128	128 (≈ 520 µM)	8 (≈ 32.5 µM)	64 (≈ 260 µM)	MIC (Candida tropicalis [21]): > 128 µg/mL; MIC (Pichia kudriavzevii [22]): 64 µg/mL (≈ 260 µM); MIC (Pseudomonas aeruginosa [23]): > 128 µg/mL; MIC (Escherichia coli): > 128 µg/mL; MIC (Proteus mirabilis): > 128 µg/mL; MIC (Candida tropicalis [24]): > 128 µg/mL; MIC (Pichia kudriavzevii [25]): 128 µg/mL (≈ 520 µM); MIC (Pichia kudriavzevii [26]): 128 µg/mL (≈ 520 µM); MIC [27]: 4 µg/mL (≈ 16.2 µM)
Cc1cc(-c2nn(C)c(C)c2/[N+]([O-])=N/C#N)on1	128 (≈ 520 µM)	128 (≈ 520 µM)	128 (≈ 520 µM)	128 (≈ 520 µM)	4 (≈ 16.2 µM)	128 (≈ 520 µM)	2 (≈ 8.12 µM)	2 (≈ 8.12 µM)	128 (≈ 520 µM)	128 (≈ 520 µM)	2 (≈ 8.12 µM)	128 (≈ 520 µM)	128 (≈ 520 µM)	64 (≈ 260 µM)	128 (≈ 520 µM)	32 (≈ 130 µM)	> 128	128 (≈ 520 µM)	2 (≈ 8.12 µM)	32 (≈ 130 µM)	MIC (Candida tropicalis [21]): > 128 µg/mL; MIC (Pichia kudriavzevii [22]): 32 µg/mL (≈ 130 µM); MIC (Pseudomonas aeruginosa [23]): > 128 µg/mL; MIC (Escherichia coli): > 128 µg/mL; MIC (Proteus mirabilis): > 128 µg/mL; MIC (Candida tropicalis [24]): 128 µg/mL (≈ 520 µM); MIC (Pichia kudriavzevii [25]): 64 µg/mL (≈ 260 µM); MIC (Pichia kudriavzevii [26]): 64 µg/mL (≈ 260 µM); MIC [27]: 2 µg/mL (≈ 8.12 µM)
